# Assay results collected from several papers.
# Compare with care: the assays were run in different laboratories.
Structure (SMILES),target or system,assay,test system,setting,endpoint,value
Cc1ccc(NC(=O)c2cc3c(=O)n4cccc(C)c4nc3n2C)cc1Cl,Severe acute respiratory syndrome coronavirus 2,viral replication,Vero,1 nM,inhibition,8.11%
CC(=O)[C@H]1CC[C@H]2[C@@H]3CCC4=CC(=O)CC[C@]4(C)[C@H]3CC[C@]12C,Severe acute respiratory syndrome coronavirus 2,viral replication,Vero C1008,,IC50,9330 nM
Cn1c(C(=O)Nc2ccc(Cl)cc2)cc2c(=O)n3ccccc3nc21,Severe acute respiratory syndrome coronavirus 2,viral replication,Vero,10 nM,inhibition,8%
CCCN1CCC=C(c2cc(-c3ccc(C)cc3)no2)C1,Severe acute respiratory syndrome coronavirus 2,"viral replication, inhibitor",A549-ACE2,,IC50,2880 nM
[O-][N+]1=C(c2ccc(Cl)cc2)C2=NCCN2c2ccccc21,Clostridioides difficile,microbial growth,,,MIC50,0.25 µg/mL
Nc1ccn([C@@H]2CS[C@H](CO)O2)c(=O)n1,Hepatitis B virus,"viral replication, qPCR",HepG2.2.15,14 days,IC50,50 nM
CN1CCN(CCc2ccc(Cl)c(Cl)c2)CC1,Severe acute respiratory syndrome coronavirus 2,"viral replication, inhibitor",A549-ACE2,,IC50,2510 nM
N#C[C@]1(CO)O[C@@H](n2cc(F)c3c(N)ncnc32)C[C@@H]1O,Hepatitis B virus,"viral replication, qPCR",HepG2.2.15,14 days,IC50,26 nM
CC(C)=CCc1c(O)ccc(C(=O)/C=C/c2ccc(O)cc2)c1O,Severe acute respiratory syndrome coronavirus 2,"cytopathic effect, inhibitor",Vero C1008,3.125 µM,inhibition,0%
CCc1ccc(NC(=O)c2cc3c(=O)n4ccccc4nc3n2C)cc1,Severe acute respiratory syndrome coronavirus 2,viral replication,Vero,10 µM,inhibition,95%
Cc1ncc([N+](=O)[O-])n1CCO,Clostridioides difficile,microbial growth,,,MIC90,0.25 µg/mL
Cc1cc(NC(=O)c2cc3c(=O)n4cccc(C)c4nc3n2C)ccc1Br,Severe acute respiratory syndrome coronavirus 2,viral replication,Vero,0.1 µM,inhibition,37.8%
Fc1ccc([C@@H]2CCNC[C@H]2COc2ccc3c(c2)OCO3)cc1,Severe acute respiratory syndrome coronavirus 2,"viral replication, inhibitor",A549-ACE2,,IC50,2510 nM
O=[N+]([O-])c1ccc(C2=[N+]([O-])c3ccccc3N3CCN=C23)cc1,Clostridioides difficile,microbial growth,,,MIC50,≤ 0.06 µg/mL
C[C@H]1COCCN1c1nc(NCc2cccnc2C(F)(F)F)c2cccnc2n1,Clostridioides difficile,"microbial growth, broth dilution",R20291,,MIC,64 µg/mL
CCN(CCO)CCCC(C)Nc1ccnc2cc(Cl)ccc12 (stereo not drawn),Severe acute respiratory syndrome coronavirus 2,"viral replication, inhibitor",A549-ACE2,,IC50,871 nM
CC(=O)c1cccc(NC(=O)c2cc3c(=O)n4ccccc4nc3n2C)c1,Severe acute respiratory syndrome coronavirus 2,viral replication,Vero,0.1 µM,inhibition,77%
C=C[C@@](C)(/C=C/c1ccc(O)cc1)CCC=C(C)C,Severe acute respiratory syndrome coronavirus 2,cytopathic effect,Vero C1008,6.25 µM,inhibition,0%
CCN(CC)CCCC(C)Nc1ccnc2cc(Cl)ccc12 (stereo not drawn),Severe acute respiratory syndrome coronavirus 2,"viral replication, inhibitor",Vero C1008,,IC50,1580 nM
O=C(O[C@@H]1Cc2c(O)cc(O)cc2O[C@@H]1c1cc(O)c(O)c(O)c1)c1cc(O)c(O)c(O)c1,Severe acute respiratory syndrome coronavirus 2,cytopathic effect,Vero C1008,3.125 µM,inhibition,0%
CC(C)(C)[C@]1(O)CCN2C[C@@H]3c4ccccc4CCc4cccc(c43)[C@H]2C1,Severe acute respiratory syndrome coronavirus 2,viral replication,Vero C1008,,IC50,6610 nM
COc1ccc(C[C@@H]2c3cc(Oc4cc(C[C@@H]5c6cc(O)c(OC)cc6CCN5C)ccc4O)c(OC)cc3CCN2C)cc1,Severe acute respiratory syndrome coronavirus 2,cytopathic effect,Vero C1008,1.562 µM,inhibition,0%
CCC(CC)COC(=O)[C@H](C)N[P@](=O)(OC[C@H]1O[C@@](C#N)(c2ccc3c(N)ncnn23)[C@H](O)[C@@H]1O)Oc1ccccc1,Severe acute respiratory syndrome coronavirus 2,viral replication,Vero,10 µM,inhibition,98%
O=C(/C=C/c1ccc(O)c(O)c1/C=C/c1ccc(O)c(O)c1)O[C@H](Cc1ccc(O)c(O)c1)C(=O)O,Severe acute respiratory syndrome coronavirus 2,"cytopathic effect, inhibitor",Vero C1008,100 µM,inhibition,58.3%
COc1cc2c(cc1OC)CN(CCc1ccc(NC(=O)c3cc(OC)c(OC)cc3NC(=O)c3cnc4ccccc4c3)cc1)CC2,Severe acute respiratory syndrome coronavirus 2,"viral replication, inhibitor",A549-ACE2,,IC50,1480 nM
Cn1c(C(=O)Nc2ccc3c(c2)OCCO3)cc2c(=O)n3ccccc3nc21,Severe acute respiratory syndrome coronavirus 2,viral replication,Vero,1 nM,inhibition,5.41%
C=CCNC1=C2C[C@@H](C)C[C@H](OC)[C@H](O)[C@@H](C)/C=C(\C)[C@H](OC(N)=O)[C@@H](OC)/C=C\C=C(/C)C(=O)NC(=C(C)C1=O)C2=O,ARPE-19,"cell growth or viability, MTT",,,IC50,> 20000 nM
